Source: PubChem (The Scripps Research Institute Molecular Screening Center)
zfTRPN1 agonist: zebrafish TRPN1 channel agonists, primary screen, cell-based, HEK293, calcium fluorescence. activation, % at 3 µM. transient receptor potential cation channel N1 (TRPN1/NompC), Danio rerio. HEK293 zebrafish TRPN1-YFP, Fluo-8 calcium fluorescence; 100% = response to 87 µM carbachol. 220,000 tested, 0.18% active;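 active = activation above its plate's cutoff, the mean activation of test wells on that plate plus 3 SD, cut at about 19% in these data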;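 also: 0% = DMSO alone and 100% = 87 µM carbachol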
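System: zebrafish TRPN1-YFP in HEK293 cells / Dosing: 3 µM single point / Timing: dye loading 1 h at 37 °C, then 30 min room temperature / Signal: Fluo-8 calcium fluorescence, excitation 470-495 nm, emission 515-575 nm / Read-out basis: percent activation from peak over basal fluorescence ratio, control-normalized / Control set: high carbachol 87 µM, low DMSO alone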
OX1R antag-1: OX1R (HCRTR1) antagonists, primary screen, fluorescence, CHO/OX1R cells, Fluo-8 calcium, orexin A | Fluo-8 calcium fluorescence | inhibition, % at 5 µM | 330,000 tested, 0.43% active;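 active = inhibition above its plate's threshold, mean inhibition of all tested compounds on the plate plus 3 SD, cut at about 37% in these data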;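 also: 0% = orexin A challenge wells and 100% = SB-334867-A antagonist wells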
Target sequence (O43613 whole entry, looked up): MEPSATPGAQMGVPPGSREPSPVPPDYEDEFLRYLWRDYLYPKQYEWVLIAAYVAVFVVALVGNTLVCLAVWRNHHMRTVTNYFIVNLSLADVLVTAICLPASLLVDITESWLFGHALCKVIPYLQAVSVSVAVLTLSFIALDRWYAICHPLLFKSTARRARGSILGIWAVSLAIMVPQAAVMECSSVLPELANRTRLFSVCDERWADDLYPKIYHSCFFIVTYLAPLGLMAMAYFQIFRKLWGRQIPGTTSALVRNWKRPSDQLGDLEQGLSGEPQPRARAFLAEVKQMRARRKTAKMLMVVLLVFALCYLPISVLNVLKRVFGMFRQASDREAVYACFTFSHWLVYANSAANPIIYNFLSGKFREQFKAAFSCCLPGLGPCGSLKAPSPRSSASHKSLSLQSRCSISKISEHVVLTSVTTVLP
CHO parental Ca: ATP-evoked calcium signal inhibitors, parental CHO, primary screen, counter-screen for OX1R antagonist project, cell-based, fluorescence, Fluo-8 calcium dye; 330,000 tested, 0.63% active; AID 463079, 2010; parental CHO-K1, ATP-induced calcium, Fluo-8 fluorescence; inhibition, % at 5.6 µM;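 active = inhibition above that plate's mean sample inhibition plus 3 SD, cut at about 26% in these data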;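 also: 0% = ATP-challenged DMSO wells and 100% = DMSO wells without ATP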
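Test system: untransfected parental CHO cell line. Compound: one dose, 5.6 µM nominal. Detection: intracellular calcium via Fluo-8 no-wash fluorescent dye. Measure: % inhibition. Benchmarks: ATP-challenged DMSO wells low, unchallenged DMSO wells high.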
TRPML3 agonist: human TRPML3 channel agonists, primary screen, cell-based, HEK293 TRPML3-YFP, Fluo-8 calcium fluorescence, 3 µM | Mucolipin-3 (Homo sapiens), Q8TDD5 | 100% = the carbachol control signal | activation, % at 3 µM | 220,000 tested, 0.29% active | AID 1448, 2008;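 active = activation above its plate's cutoff, the mean activation of the plate's test wells plus 3 SD, cut at about 12% in these data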;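 also: 0% = DMSO only wells and 100% = carbachol wells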
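system = HEK293 cells stably carrying human TRPML3-YFP | doses = one concentration, 3 µM nominal, 0.3% DMSO | timing = dye loading 1 h 37 °C then 30 min ambient, 125 s read | detection = Fluo-8 calcium dye fluorescence, ex 470-495, em 515-575 nm | benchmarks = high control carbachol 87 µM, low control DMSO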
OX1R antag-2: antagonists of human orexin 1 receptor (OX1R); Orexin/Hypocretin receptor type 1 (Homo sapiens), O43613; OX1R-expressing cells, FRET antagonist read-out; inhibition, % at 6.6 µM; 330,000 tested, 1.8% active; in the data active = inhibition mostly above about 38%, no sharp cut-off; inactive = mostly below about 40%;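 also: 0% = agonist challenge alone and 100% = reference antagonist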
OX1R Ca confirm: OX1R (HCRTR1) antagonists, confirmation, fluorescence, CHO/OX1R cells, Fluo-8 calcium, orexin A. AID 492963, 2010. inhibition, % at 5 µM. 1,100 tested, 38% active. orexin A calcium Fluo-8 fluorescence. shares compounds with OX1R antag-1; in the data active = inhibition above about 29%;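 also: 0% = agonist challenge alone and 100% = reference antagonist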
CHO Ca counter: ATP-evoked calcium inhibition in parental CHO, counter-screen for OX1R antagonist project, cell-based, fluorescence, CHO-K1, triplicate | AID 492965, 2010 | 1,100 tested, 9.3% active | inhibition, % at 5.6 µM | ATP-induced calcium, Fluo-8 fluorescence | shares compounds with OX1R antag-1;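 active = inhibition above a per-plate limit, the mean inhibition of that plate's test compounds plus 3 SD, cut at about 25% in these data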;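 also: 0% = ATP challenge with DMSO and 100% = DMSO without ATP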
OX1R HTRF conf: OX1R (HCRTR1) antagonists, confirmation, cell-based, HTRF; OX1R-expressing cells, HTRF antagonist assay; 1,800 tested, 49% active; inhibition, % at 6.6 µM; AID 492964, 2010; shares compounds with OX1R antag-2; in the data active = inhibition above about 55%;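 also: CHO cells expressing OX1R stimulated with orexin A at about EC80; 0% = agonist challenge alone and 100% = reference antagonist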
CHO-K1 HTRF cnt: signal inhibition in parental CHO-K1 cells, counter-screen for OX1R antagonist project, cell-based, HTRF | inhibition, % at 6.6 µM | HTRF counterscreen | 1,800 tested, 48% active | shares compounds with OX1R antag-2 | AID 493232, 2011; in the data active = inhibition above about 17%;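 also: 0% = agonist challenge with vehicle and 100% = vehicle alone without agonist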
Numbers without * were called inactive; . = not tested or not shown. An excerpt weighted towards active compounds, which were near 2.5% of everything screened.

SMILES	zfTRPN1 agonist	OX1R antag-1	CHO parental Ca	TRPML3 agonist	OX1R antag-2	OX1R Ca confirm	CHO Ca counter	OX1R HTRF conf	CHO-K1 HTRF cnt
COc1cc(NC(=O)CSCc2cnn(-c3ccccc3)c2-n2cccc2)cc(OC)c1	-2	50*	-25	0	78*	28	-17	89*	8
CC1=C(C(=O)OCc2ccc3c(c2)OCO3)C(c2cccc([N+](=O)[O-])c2)NC(=O)N1 (stereo not given)	1	25	0	0	12	5	-8	.	.
COc1ccc(C(=O)/C=C/c2cn(CN3CCN(C)CC3)c3ccccc23)cc1	0	25	-7	0	71*	9	-9	33	6
O=C(O)COc1ccccc1/C=C1\SC(=S)N(NC(=O)c2ccccc2O)C1=O	.	-4	-14	.	28	.	.	.	.
CCN(CC)c1ccc(/C=N/NC(=O)c2nnn(-c3nonc3N)c2C(C)C)c(O)c1	.	59*	-2	.	96*	16	-10	69*	5
COc1cccc(CCNc2ccc(N3C(=O)CC(C)C3=O)cc2[N+](=O)[O-])c1 (stereo not given)	0	-24	-9	0	30	.	.	.	.
Cc1ccc(CNC(=O)CCC(=O)n2ncc3cc(C)ccc32)cc1	.	-3	7	.	2	.	.	.	.
NS(=O)(=O)c1ccc(CCNC(=O)c2cc3ccccc3s2)cc1	.	11	23	.	28	.	.	.	.
CSc1cccc(N2CC(C(=O)Nc3cccc(S(=O)(=O)N4CCCC4)c3)CC2=O)c1 (stereo not given)	.	-21	-10	.	16	.	.	.	.
O=C(Nc1ccccc1)[C@@H]1CC=C[C@@H]2CCN(Cc3ccc(Cl)c(Cl)c3)C(=O)[C@@H]21	.	66*	-27	.	85*	56*	-18	92*	2
CN(C)S(=O)(=O)c1cccc(NC(=O)CSc2nc3ccccc3[nH]2)c1	6	-3	-3	4	26	.	.	.	.
Cc1ccc(OC(F)F)c(NC(=O)Nc2cccc(C(F)(F)F)c2)c1	0	36	1	1	46*	-14	15	23	1
CCCCCCN(C(=O)CCCCCN1C(=O)NC(c2cccc([N+](=O)[O-])c2)C(C(=O)OCc2ccccc2)=C1C)C(C(=O)NCCCC)c1ccc(OCC(=O)OC)c(C(=O)OC)c1 (stereo not given)	.	-7	1	.	13	.	.	.	.
Oc1ccc(Br)cc1CNc1cccc2cccnc12	.	-8	-1	.	16	.	.	.	.
COc1ccc(C(=O)Nc2ccccc2C(=O)O)cc1Cl	1	-2	3	0	18	.	.	.	.
CCOC(=O)N1CCN(Cc2nnc(-c3cccc(Br)c3)o2)CC1	.	-4	-19	.	-5	.	.	.	.
O=C(Nc1cccc(-c2nc3ccccc3[nH]2)c1)c1ccco1	2	24	-15	0	73*	10	-5	50	8
CSc1nc2ccc3nc(NC(=O)c4ccccc4)sc3c2s1	2	46*	-15	1	84*	79*	-13	95*	11
Cc1noc(C)c1COC(=O)c1ccc2c(c1)S(=O)(=O)c1ccccc1C2=O	1	59*	-18	0	111*	65*	-9	102*	17*
COc1ccc(-c2oc3ccc(-c4cc(OC)c(OC)c(OC)c4)cc3c2C#Cc2ccsc2)cc1	.	-20	-16	.	19	.	.	.	.
O=C(COc1ccccc1F)Nc1cc(S(=O)(=O)Nc2cccc(Cl)c2)ccc1O	.	75*	-22	.	40*	42*	-13	61*	9
Cc1ccc(C)c(N2C(=O)CC(Cc3ccccc3)C2=O)c1 (stereo not given)	.	-15	-7	.	17	.	.	.	.
CC(=O)Nc1cccc(OCC(=O)NC(C)c2ccc3ccccc3c2)c1 (stereo not given)	.	51*	-13	.	90*	62*	-4	78*	12
COc1ccccc1NC(=O)[C@@H]1CCCN1S(=O)(=O)c1ccc(Cl)cc1	.	48*	-11	.	58*	52*	-27	70*	-22
CN(Cc1c(C(=O)N/N=C/c2cccc(F)c2)nnn1-c1nonc1N)c1ccccc1	.	49	-7	.	57*	33*	-6	77*	4
SMILES	zfTRPN1 agonist	OX1R antag-1	CHO parental Ca	TRPML3 agonist	OX1R antag-2	OX1R Ca confirm	CHO Ca counter	OX1R HTRF conf	CHO-K1 HTRF cnt
CCOc1ccccc1NC(=O)C1CCCN1S(=O)(=O)c1ccccc1C(F)(F)F (stereo not given)	.	76*	-21	.	79*	39*	-16	85*	-4
CCOc1ccc(S(=O)(=O)N2CCCCCC2)cc1	-1	22	-23	2	0	.	.	.	.
COc1ccc2oc(C(=O)Nc3nc4ccccc4[nH]3)c(C)c2c1	2	31	-6	2	53*	-2	-4	28	9
CSc1nsc(SCC(=O)Nc2ccccc2F)n1	.	-20	-2	.	16	.	.	.	.
CN(Cc1c(C(=O)N/N=C/c2cccs2)nnn1-c1nonc1N)c1ccccc1	.	55*	-22	.	82*	32*	0	89*	6
CN(c1ccccc1)S(=O)(=O)c1cccc(NC(=O)COc2cccc([N+](=O)[O-])c2)c1	.	46*	13	.	33*	29	1	26	1
NC(=S)N/N=C/c1coc2ccc(Cl)cc2c1=O	0	-8	-1	-1	12	.	.	.	.
COc1ccc(-c2sc(C(=O)c3ccc(Cl)cc3Cl)cc2CC(=O)O)cc1	.	-23	-2	.	1	.	.	.	.
Cc1ccc(Cl)cc1NC(=O)Cn1nc(-c2cccs2)ccc1=O	.	58*	6	.	98*	24	-7	61*	4
O=C(NCCc1ccccc1)c1cc(=O)c2ccccc2o1	0	-17	-10	0	7	.	.	.	.
CC1CC(C)CN(C(=S)SCc2nc(N)nc(Nc3ccccc3)n2)C1 (stereo not given)	0	40*	-30	0	75*	48*	-14	77*	4
